The list is not random: actives were taken first. Their share in the collection is about 2.8%.
NPY-Y2 PAM-ag: NPY-Y2 potentiators or agonists, primary screen, cell-based. activation, % at 3.6 µM. actives 0.45% (n = 220,000). AID 1359, 2008. cells expressing NPY-Y2, potentiator/agonist read-out. Neuropeptide Y receptor type 2 (Homo sapiens), P49146; in the data active = activation above about 27%;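 also: cells stimulated with NPY near EC25 plus isoproterenol at EC100; 0% = vehicle plus submaximal agonist and 100% = vehicle plus saturating agonist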
PGE2 EP2 inh: human EP2 receptor antagonists, primary screen, TR-FRET cAMP, C6 glioma cells; Prostaglandin E2 receptor EP2 subtype (Homo sapiens), P43116; C6 glioma cells expressing human EP2; cells stimulated with saturating PGE2; inhibition, % at 25 µM; actives 0.52% (n = 260,000); AID 1422, 2008;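 active = percent inhibition above 40 after rounding to a whole number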;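 also: rat C6 glioma host cells with rolipram phosphodiesterase inhibitor present; the protocol text gives 20 µM as final concentration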
Target sequence (P43116 whole entry, looked up): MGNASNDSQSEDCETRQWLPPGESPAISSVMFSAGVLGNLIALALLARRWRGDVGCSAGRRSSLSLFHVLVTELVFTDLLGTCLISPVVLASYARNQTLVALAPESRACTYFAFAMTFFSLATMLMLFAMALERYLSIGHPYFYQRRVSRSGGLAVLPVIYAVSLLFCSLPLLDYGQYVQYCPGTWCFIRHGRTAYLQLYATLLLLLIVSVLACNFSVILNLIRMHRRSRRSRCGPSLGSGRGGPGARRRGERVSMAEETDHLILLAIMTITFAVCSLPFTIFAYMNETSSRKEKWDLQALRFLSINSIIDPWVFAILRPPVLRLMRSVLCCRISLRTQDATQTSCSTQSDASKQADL
NPY-Y2 antag: NPY-Y2 receptor antagonists, primary screen, cell-based; Neuropeptide Y receptor type 2 (Homo sapiens), P49146; NPY-Y2 expressing cells, antagonist mode; inhibition, % at 2.7 µM; actives 0.99% (n = 140,000); in the data active = inhibition above about 17%;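 also: 0% = vehicle with agonist challenge and 100% = reference antagonist with challenge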
NPY-Y1 PAM-ag: NPY-Y1 receptor potentiators or agonists, primary screen, cell-based; NPY-Y1 expressing cells, potentiator/agonist activation; activation, % at 3.6 µM; actives 0.37% (n = 220,000); in the data active = activation above about 33%, passing the limit was not always enough;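 also: cells stimulated with NPY at EC10 then isoproterenol at EC100; 0% = low agonist plus stimulus and 100% = saturating agonist plus stimulus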
NPY Y1 blocker: NPY-Y1 receptor antagonists, primary screen, cell-based; HEK293-CNG Y1 cells, membrane potential fluorescence; NPY at EC95, then isoproterenol; inhibition, % at 3.6 µM; actives 1% (n = 200,000); AID 1040, 2008;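 active = inhibition above the campaign mean inhibition of all tested compounds plus 3 SD, cut at about 20% in these data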;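 also: 0% = DMSO wells given NPY plus isoproterenol and 100% = isoproterenol alone without NPY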
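Material: HEK293 Y1/CNG channel cell line; also added: NPY (25 nM), isoproterenol (1 µM), Ro 20-1724 (25 µM); doses: one concentration, 3.6 µM, in 0.4% DMSO; schedule: compound incubation 1 h at room temperature, readout 45 min post-stimulation; technique: membrane potential fluorescence; measure: fluorescence ratio normalized to % inhibition between controls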
EP2 mod: EP2 receptor modulators, cAMP readout, primary screen, cell-based, HTRF cAMP, PGE2 stimulation; EP2-expressing cells, cAMP HTRF FRET, PGE2 co-stimulation; induction, % at 25 µM; actives 0.83% (n = 260,000); Prostaglandin E2 receptor EP2 subtype (Homo sapiens), P43116;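 active = compounds whose cAMP rise, as percent of the full-agonist control response, exceeds 60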;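 also: rat C6 glioma line stably carrying human EP2 under a CMV promoter; the protocol text gives 20 µM as final concentration; 100% = response of wells given 1 µM PGE2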
* marks the source's active call; other numbers are inactive results; . = no result given; ! = not active in a repeat.

SMILES | NPY-Y2 PAM-ag | PGE2 EP2 inh | NPY-Y2 antag | NPY-Y1 PAM-ag | NPY Y1 blocker | EP2 mod
Clc1ccc2c(c1)c1cc(Cl)ccc1n2CN1CCOCC1 | 29 | 2 | -4 | 27 | -13 | 64*
CCC(c1nnnn1Cc1ccco1)N(Cc1cc2cc(C)ccc2[nH]c1=O)CC1CCCO1 (stereo not drawn) | . | 17 | . | . | . | 35
COc1ccc(CNc2nc(SCC(=O)NCc3ccco3)nc3ccccc23)cc1 | -30 | 9 | 50* | -72 | 30* | -7
CCc1cc2cc3c(cc2nc1SCC(=O)Nc1nc2c(s1)CCCC2)OCO3 | . | 23 | . | . | . | 77*
CC1CC(C)CN(CC(O)c2ccc3c(c2)CC(C)N3S(C)(=O)=O)C1 (stereo not drawn) | . | 10 | . | . | . | -17
COc1ccc(-c2csc(NC(=O)Cn3cnc4ccccc4c3=O)n2)cc1 | . | 16 | . | . | . | 21
O=c1[nH]c2cc3c(cc2cc1C(c1nnnn1C1CCCC1)N1CCCCC1)OCCO3 (stereo not drawn) | . | 11 | . | . | . | 9
Cc1ccc2nc(NCc3ccco3)c(C=NCc3ccco3)c(=O)n2c1 | -13 | 8 | 4 | -13 | 5 | 63*
COc1ccc(NC(=O)CSc2nc3cc4c(cc3cc2C)OCO4)cc1 | . | 16 | . | . | . | -95
Cc1cc(Cc2c(C)c(C)c(Cc3cc(C)cc(C(C)(C)C)c3O)c(C)c2C)c(O)c(C(C)(C)C)c1 | . | 55* | . | . | . | 16
Cc1ccc(Nc2c(-c3ccc(N(C)C)cc3)nc3ncccn23)cc1 | 12 | 12 | . | 49 | . | -31
CCOC(=O)c1cnc(-n2nc(C)cc2C)nc1Nc1ccc(N(C)C)cc1 | 4 | 7 | 3 | -5 | 0 | 62*
COCCn1nnnc1C(c1cc2cc(C)cc(C)c2[nH]c1=O)N1CCCC(C)C1 (stereo not drawn) | . | 17 | . | . | . | -22
N#Cc1cc2cc3c(cc2nc1SCC(=O)NCc1ccccc1)OCCO3 | . | 43* | . | . | . | 48
CCOC(=O)c1cc(-c2ccc(Cl)cc2)nc2c1c(C)nn2CCC#N | -31 | 9 | 33* | -74 | 25* | 41
Oc1ccc(N=Nc2c(O)ccc3ccccc23)cc1 | 82* | 18 | -9 | 87* | -19 | 25
CC(C)c1nc(SCC(=O)c2ccc(F)cc2)c2ccccc2n1 | 4 | 8 | . | -6 | 3 | 63*
C[C@@H]1CC[C@H]2[C@H](C)[C@@H]3[C@@H](C[C@H]4[C@H]5CC=C6C[C@@H](O)CC[C@]6(C)[C@@H]5C[C@@H](O)[C@]34C)N2C1 | . | 62* | . | . | . | -9
CCOC(=O)c1c(CSC(=N)N)n(-c2ccc(C)cc2)c2cc(Br)c(OC(C)=O)cc12 | 7 | 127* | 10 | 50 | -2 | -43
Cc1ccc(C)c2nc(SCC(=O)Nc3nccs3)c(C#N)cc12 | . | 26 | . | . | . | 70*
Cc1ccc(S(=O)(=O)/N=C2/C=C(Sc3ncn[nH]3)C(=O)c3ccccc32)cc1 | -8 | 126* | 1 | -36 | 2 | -70
CCOc1ccc(N2C(=O)N(c3ccccc3C)C3CS(=O)(=O)CC32)cc1 (stereo not drawn) | . | 12 | . | . | . | -6
CCN(Cc1ccccc1)C(c1cc2ccc(C)c(C)c2[nH]c1=O)c1nnnn1C1CCCC1 (stereo not drawn) | . | 9 | . | . | . | -7
COc1ccc(C2CC(C(F)(F)F)n3ncc(C(=O)O)c3N2)cc1OC (stereo not drawn) | 21 | 13 | 3 | 5 | 4 | 2
CCOc1ccc(-c2csc3ncn(CC(=O)OC(C)CC)c(=O)c23)cc1 (stereo not drawn) | . | 6 | . | . | . | 43
SMILES | NPY-Y2 PAM-ag | PGE2 EP2 inh | NPY-Y2 antag | NPY-Y1 PAM-ag | NPY Y1 blocker | EP2 mod
Cc1ccc2c(c1)c1ccc3c(c1n2C)C(=O)C=CC3=O | 0 | 16 | . | -5 | . | -59
Cc1cc(-c2cncnc2C2CCCN(C(=O)C(C)c3ccccc3)C2)on1 (stereo not drawn) | . | . | . | . | . | -10
CCNc1ccc(S(=O)(=O)C(F)(F)F)cc1NC(=O)C12CCC(CC1)C2 | 16 | 76* | 1 | 4 | 2 | -4
Fc1ccc(-n2cc(-c3ccccc3)c3c(N4CCOCC4)ncnc32)cc1 | -6 | 11 | . | 6 | 1 | 62*
CCCn1c(=O)c2ccccc2n2c(SCCOc3ccccc3F)nnc12 | -15 | 11 | 17* | -30 | 26* | 34
CC(C)C(Sc1nc(-c2ccccc2)cc(-c2ccccc2)c1C#N)C(=O)O (stereo not drawn) | -13 | 10 | . | 6 | 3 | 62*
Cc1ccc(C(=O)Nc2ccc(NC(=O)CSc3nc(N)cc(N)n3)cc2C)cc1 | . | 19 | . | . | . | 10
O=C1NC2(CCN(C(=O)C3(c4ccc(Cl)cc4)CCC3)CC2)Nc2ccccc21 | . | 5 | . | . | . | -42
FC(F)(F)c1cccc(NC(=S)NNC(=S)Nc2ccc(Cl)cc2)c1 | 45* | 7 | . | 74* | . | -16
O=C(Nc1ccc(S(=O)(=O)N2CCOCC2)cc1)c1ccc([N+](=O)[O-])o1 | -18 | 49* | . | 2 | . | -43
O=C(CSc1nnc(-c2cccnc2)n1-c1ccc(SC(F)F)cc1)N1CCCc2ccccc21 | 9 | 11 | 19* | 6 | 3 | -17
COc1ccc([N+](=O)[O-])cc1NC(=O)Cc1ccccc1Cl | 12 | 1 | 2 | -11 | 7 | 3
CCN1CCCC1CN(Cc1ccccn1)CC(C)(C)CN1CCOCC1 (stereo not drawn) | . | 6 | . | . | . | -46
O=C(OC1C2CCC1C1CN(CCc3ccccc3)CC12)c1ccccc1 (stereo not drawn) | -14 | 14 | 42* | -26 | 44* | 16
CN1C=CC=C/C1=C1\SC(=S)N(C2CCCCC2)C1=O | 106* | 7 | -2 | 114* | -10 | -14
CCOc1ccccc1-n1c(SCC(=O)N2CCCC2)nnc1-c1cccnc1 | . | 10 | . | . | . | -11
CCc1ccc2[nH]c(=O)c(CN(CC3CCCO3)C(=S)Nc3ccc(F)cc3)cc2c1 (stereo not drawn) | . | 7 | . | . | . | 8
C=CCc1ccccc1OCC(CN1CCCCC1)OC(C)=O (stereo not drawn) | 104* | 2 | 3 | 112* | -17 | -47
CN(C)CCCN(C(=O)CCc1ccccc1)c1nc2c(F)cccc2s1 | -8 | 7 | 10 | -39 | 12 | -44
Fc1ccc(C2c3[nH]c4ccccc4c3CCN2CCCn2cccn2)cc1 (stereo not drawn) | 2 | 6 | . | 13 | . | 18
Cn1c2ccccc2c2nnc(SCC(=O)N3CCCCCC3)nc21 | . | 7 | . | . | . | -9
